In ChEMBL document CHEMBL3804778, “Astemizole Derivatives as Fluorescent Probes for hERG Potassium Channel Imaging” (ACS Med Chem Lett, 2016):

What was measured:
[1] = target: T1, Voltage-gated inwardly rectifying potassium channel KCNH2 (Homo sapiens, UniProt Q12809); test: Binding affinity to ERG channel in human HT-29 cells assessed as fluorescence signal at 0.5 uM incubated for 10 mins by fluorescence microscopic imaging analysis in presence of astemizole; assay type: cell-based; conditions: ht-29, 10 min
Outline: (§1)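 Competition imaging in hERG-transfected HEK293 or HT-29 cells. Cells were co-incubated with 100 μM astemizole and 0.5 μM probe, then imaged by fluorescence microscopy in bright field and the GFP channel. Cell autofluorescence, with and without astemizole, was checked separately.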

HEK293 = test: Cytotoxicity against human ERG transfected HEK293 cells after 24 hrs by MTT assay; assay type: cell-based; conditions: HEK293, 24 h
Outline: (§2)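 MTT viability assay in hERG-transfected HEK293 cells and in HT-29 cells exposed to probe. Half-maximal inhibitory concentration was derived for each cell line and reported as mean ± deviation.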

[2] = target: T1, Voltage-gated inwardly rectifying potassium channel KCNH2; test: Binding affinity to ERG channel in human HT-29 cells assessed as fluorescence signal at 0.5 uM incubated for 10 mins by fluorescence microscopic imaging analysis; assay type: cell-based; conditions: ht-29, 10 min
Outline: (§3)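 Live-cell fluorescence microscopy of hERG-transfected HEK293 cells or HT-29 colorectal cancer cells incubated with probe at 0.5 μM. Images were taken in bright field and in the GFP channel. Probe photophysics were characterised at 10 μM in PBS, pH 7.4.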

[3] = target: T1, Voltage-gated inwardly rectifying potassium channel KCNH2; test: Binding affinity to human ERG channel expressed in HEK293 cells assessed as fluorescence signal at 0.5 uM incubated for 10 mins by fluorescence microscopic imaging analysis; assay type: cell-based; conditions: hek293, 10 min; outline: as §3
HT-29 = test: Cytotoxicity against human HT-29 cells after 24 hrs by MTT assay; assay type: cell-based; conditions: HT-29, 24 h; outline: as §2
[4] = target: T1, Voltage-gated inwardly rectifying potassium channel KCNH2; test: Displacement of [3H] dofetilide from human ERG channel expressed in HEK293 cell membranes incubated for 2 hrs by scintillation counting analysis
[5] = target: T1, Voltage-gated inwardly rectifying potassium channel KCNH2; test: Binding affinity to human ERG channel expressed in HEK293 cells assessed as fluorescence signal at 0.5 uM incubated for 10 mins by fluorescence microscopic imaging analysis in presence of astemizole; assay type: cell-based; conditions: hek293, 10 min; outline: as §1

T1 sequence (Q12809 whole entry): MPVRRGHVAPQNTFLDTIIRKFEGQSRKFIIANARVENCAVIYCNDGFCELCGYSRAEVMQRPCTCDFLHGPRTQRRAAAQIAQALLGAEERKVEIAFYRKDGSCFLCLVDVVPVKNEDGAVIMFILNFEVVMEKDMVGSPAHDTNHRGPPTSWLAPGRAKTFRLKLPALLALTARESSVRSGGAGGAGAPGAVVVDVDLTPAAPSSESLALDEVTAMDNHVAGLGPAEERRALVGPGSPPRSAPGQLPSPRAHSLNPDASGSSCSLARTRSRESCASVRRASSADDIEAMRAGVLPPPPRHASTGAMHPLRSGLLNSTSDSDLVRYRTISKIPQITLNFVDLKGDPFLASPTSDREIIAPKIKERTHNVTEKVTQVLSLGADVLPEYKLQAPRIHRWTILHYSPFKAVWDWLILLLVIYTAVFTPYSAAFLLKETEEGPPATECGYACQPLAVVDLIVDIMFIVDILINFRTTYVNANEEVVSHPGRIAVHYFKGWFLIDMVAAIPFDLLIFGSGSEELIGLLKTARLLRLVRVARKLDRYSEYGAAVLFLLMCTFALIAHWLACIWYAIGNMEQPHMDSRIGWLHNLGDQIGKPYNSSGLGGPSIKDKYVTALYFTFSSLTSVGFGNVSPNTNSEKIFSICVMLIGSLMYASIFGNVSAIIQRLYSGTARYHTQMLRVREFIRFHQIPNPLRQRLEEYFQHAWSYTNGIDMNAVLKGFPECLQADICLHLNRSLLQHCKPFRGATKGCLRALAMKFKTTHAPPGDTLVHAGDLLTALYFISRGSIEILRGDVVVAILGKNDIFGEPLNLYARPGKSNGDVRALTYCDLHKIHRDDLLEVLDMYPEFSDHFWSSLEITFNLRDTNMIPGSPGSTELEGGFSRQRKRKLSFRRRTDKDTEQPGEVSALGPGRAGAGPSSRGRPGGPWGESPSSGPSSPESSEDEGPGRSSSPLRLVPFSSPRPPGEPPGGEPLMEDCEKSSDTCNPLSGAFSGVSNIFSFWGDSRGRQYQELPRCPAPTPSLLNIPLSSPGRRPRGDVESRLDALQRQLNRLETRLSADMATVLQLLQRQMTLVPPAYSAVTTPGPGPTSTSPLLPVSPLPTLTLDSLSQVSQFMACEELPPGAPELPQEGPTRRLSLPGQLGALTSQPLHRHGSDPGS

Compound: O=[N+]([O-])c1ccc(NCCCCN2CCC(Nc3nc4ccccc4n3Cc3ccc(F)cc3)CC2)c2nonc12
- Activity [1]: Not Active
- IC50 (HEK293): 12.5 µM
- Activity [2]: Active
- Activity [3]: Active
- IC50 (HT-29): 36.1 µM
- IC50 [4]: 0.025 µM
- Ki [4]: 0.012 µM
- Activity [5]: Not Active

Compound: CCN(CC)c1ccc2cc(C(=O)NCCCCN3CCC(Nc4nc5ccccc5n4Cc4ccc(F)cc4)CC3)c(=O)oc2c1
- IC50 (HEK293): 4.7 µM
- IC50 (HT-29): 9.9 µM

Compound: CC(=O)Nc1ccc2c3c(cccc13)C(=O)N(CCCCN1CCC(Nc3nc4ccccc4n3Cc3ccc(F)cc3)CC1)C2=O
- IC50 (HEK293): 7.2 µM
- IC50 (HT-29): 18.6 µM

Compound: COc1ccc(CCN2CCC(Nc3nc4ccccc4n3Cc3ccc(F)cc3)CC2)cc1 [ASTEMIZOLE]
- IC50 (HEK293): 5.1 µM
- IC50 (HT-29): 15.4 µM
